Activity calls are given as the source filed them. No cut-off for these calls is given here.
Legend:
[1] = Metal chelating activity assessed as compound Zn2+ complex formation by UV-Visible spectrophotometry
Summary of the method: (§1)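 UV-vis spectra recorded from 200 to 600 nm on a multimode reader. Metals tested as CuCl2, FeSO4, ZnCl2 and AlCl3.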

[2] = Metal chelating activity assessed as compound-Al3+ complex formation by measuring maximum absorption wavelength shifted from 444 nm to 468 nm by UV-Visible spectrophotometry; summary of the method: as §1
[3] = target: T1, Amyloid-beta precursor protein (Homo sapiens, UniProt P05067); experiment: Inhibition of self-induced amyloid beta (1 to 42) (unknown origin) assessed as reduction in fibril formation incubated for 24 hrs by transmission electron microscopy
T1 sequence (P05067 whole entry): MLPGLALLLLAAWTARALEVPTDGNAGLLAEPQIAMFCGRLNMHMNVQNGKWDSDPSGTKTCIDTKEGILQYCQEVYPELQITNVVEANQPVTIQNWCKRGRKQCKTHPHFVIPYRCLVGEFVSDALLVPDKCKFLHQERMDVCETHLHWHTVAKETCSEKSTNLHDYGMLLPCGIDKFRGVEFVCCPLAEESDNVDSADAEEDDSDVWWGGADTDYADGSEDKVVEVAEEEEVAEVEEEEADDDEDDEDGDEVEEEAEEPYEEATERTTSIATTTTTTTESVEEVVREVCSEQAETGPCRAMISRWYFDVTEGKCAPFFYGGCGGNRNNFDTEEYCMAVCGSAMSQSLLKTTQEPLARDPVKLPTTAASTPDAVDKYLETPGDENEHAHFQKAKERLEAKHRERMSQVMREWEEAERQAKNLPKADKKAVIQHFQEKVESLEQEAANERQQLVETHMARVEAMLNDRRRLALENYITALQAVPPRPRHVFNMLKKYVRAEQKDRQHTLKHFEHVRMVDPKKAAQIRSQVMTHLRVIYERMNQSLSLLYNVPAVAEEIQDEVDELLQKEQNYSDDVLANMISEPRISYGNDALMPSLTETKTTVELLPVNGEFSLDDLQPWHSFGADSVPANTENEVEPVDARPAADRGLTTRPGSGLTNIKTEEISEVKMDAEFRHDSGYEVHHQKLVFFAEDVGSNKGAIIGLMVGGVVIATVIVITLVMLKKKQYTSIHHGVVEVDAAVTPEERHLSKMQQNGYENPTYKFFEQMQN
Summary of the method: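 Aβ1-42 at 25 μM incubated 24 h with or without compound at 25 μM. Samples imaged by transmission electron microscopy.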

[4] = target: T2, Acetylcholinesterase (Electrophorus electricus, UniProt O42275); experiment: Inhibition of electric eel AChE using acetylthiocholine iodide as substrate by Ellman's method
T2 sequence (O42275 whole entry): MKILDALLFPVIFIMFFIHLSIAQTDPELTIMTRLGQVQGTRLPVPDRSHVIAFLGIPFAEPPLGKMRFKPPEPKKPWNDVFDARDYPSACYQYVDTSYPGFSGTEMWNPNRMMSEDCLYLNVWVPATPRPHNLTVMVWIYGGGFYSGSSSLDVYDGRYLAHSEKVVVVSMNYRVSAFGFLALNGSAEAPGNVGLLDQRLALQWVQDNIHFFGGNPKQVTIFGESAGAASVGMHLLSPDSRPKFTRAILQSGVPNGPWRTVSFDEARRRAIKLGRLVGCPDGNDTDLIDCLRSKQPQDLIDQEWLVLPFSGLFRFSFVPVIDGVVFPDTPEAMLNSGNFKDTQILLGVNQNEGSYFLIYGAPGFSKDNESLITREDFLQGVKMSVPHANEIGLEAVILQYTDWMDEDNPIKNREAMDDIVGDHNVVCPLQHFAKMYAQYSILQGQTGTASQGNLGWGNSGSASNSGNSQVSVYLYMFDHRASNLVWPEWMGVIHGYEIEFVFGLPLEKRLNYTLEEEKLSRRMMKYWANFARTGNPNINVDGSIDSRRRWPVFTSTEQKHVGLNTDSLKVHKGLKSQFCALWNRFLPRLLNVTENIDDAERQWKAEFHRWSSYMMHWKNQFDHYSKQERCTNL

[5] = Metal chelating activity assessed as compound-Cu2+ complex formation by measuring maximum absorption wavelength shifted from 444 nm to 460 nm by UV-Visible spectrophotometry; summary of the method: as §1
[6] = tested on: Mus musculus; experiment: Antialzheimer activity in scopolamine-induced po dosed KM mouse model of memory impairment assessed as increase in latency time treated for 7 days followed by training trial at 1 hr post dose and subsequent scopolamine challenge at 30 mins post training trial and measured post last dose by step-down passive avoidance test; assay type: functional, organism-based; details: dose 2.3-20.4 mg/kg, time 7.0 day
Summary of the method: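 Mice orally dosed at 2.3, 6.8 and 20.4 mg/kg, with donepezil 5.0 mg/kg p.o. as positive control, 1 h before training trial. Scopolamine 3 mg/kg i.p. given 30 min later. Training trial uses a 0.5 mA, 2 s foot shock on stepping down from the block. Step-down latency is measured as the test trial 24 h after training. n = 10 per group.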

[7] = Acute toxicity in KM mouse assessed as abnormal behavior upto 1000 mg/kg, po administered as single dose measured for 14 days; assay type: organism-based; details: in vivo, 336 h, time 14 day
Summary of the method: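 Kunming mice, n = 10 per group, fasted overnight with free access to water, given one oral dose of 67.5, 125, 250, 500 or 1000 mg/kg. Housed on a 12 h light/dark cycle at 20–22 °C, 40–70% relative humidity. Abnormal behaviour and mortality observed continuously for the first 4 h, intermittently over the next 24 h, then occasionally to 14 days.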

[8] = target: T3, Amine oxidase [flavin-containing] B (Homo sapiens, UniProt P27338); experiment: Inhibition of human recombinant MAO-B by multimode plate reader assay
T3 sequence (P27338 whole entry): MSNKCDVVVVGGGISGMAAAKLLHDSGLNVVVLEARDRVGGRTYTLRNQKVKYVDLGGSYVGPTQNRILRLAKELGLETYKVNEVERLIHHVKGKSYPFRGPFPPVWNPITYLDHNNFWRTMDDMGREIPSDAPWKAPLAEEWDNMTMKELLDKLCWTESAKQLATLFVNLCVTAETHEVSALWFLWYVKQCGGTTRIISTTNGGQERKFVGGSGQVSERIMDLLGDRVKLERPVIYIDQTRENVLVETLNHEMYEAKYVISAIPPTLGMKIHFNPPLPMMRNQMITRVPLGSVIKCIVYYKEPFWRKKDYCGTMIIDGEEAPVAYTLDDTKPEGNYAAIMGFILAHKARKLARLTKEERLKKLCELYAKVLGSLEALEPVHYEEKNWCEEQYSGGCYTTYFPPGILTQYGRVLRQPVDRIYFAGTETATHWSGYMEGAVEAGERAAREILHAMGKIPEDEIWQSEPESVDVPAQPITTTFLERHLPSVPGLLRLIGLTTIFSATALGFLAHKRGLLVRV

[9] = Metal chelating activity assessed as compound Fe2+ complex formation by UV-Visible spectrophotometry; summary of the method: as §1
[10] = target: T1, Amyloid-beta precursor protein; experiment: Disaggregation of self-induced amyloid beta (1 to 42) (unknown origin) at 25 uM measured by Thioflavin T based fluorometric assay relative to control
[11] = Antioxidant activity of compound assessed as trolox equivalent antioxidant capacity by ORAC-FL assay; assay type: functional
[12] = tested on: PC-12; experiment: Neuroprotective activity against H2O2-induced cytotoxicity in rat PC12 cells assessed as increase in cell viability at 10 uM by MTT assay; assay type: functional
Summary of the method: (§2)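 PC12 cells exposed to 100 μM H2O2, with or without compound. Viability read by MTT reduction relative to control. Trolox 100 μM is the reference.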

[13] = tested on: PC-12; experiment: Neuroprotective activity against H2O2-induced cytotoxicity in rat PC12 cells assessed as increase in cell viability by LDH assay; assay type: functional, cell-based
Summary of the method: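 PC12 cells exposed to H2O2, with or without compound. Membrane damage read as LDH release into the supernatant. Trolox is the reference.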

[14] = target: T2, Acetylcholinesterase; experiment: Mixed type inhibition of electric eel AChE by reciprocal Lineweaver-Burk plot analysis
[15] = target: Butyrylcholinesterase (Rattus norvegicus, UniProt Q9JKC1); experiment: Inhibition of rat serum BuChE by Ellman's method
Butyrylcholinesterase, sequence (Q9JKC1 whole entry, the tested form may be a part): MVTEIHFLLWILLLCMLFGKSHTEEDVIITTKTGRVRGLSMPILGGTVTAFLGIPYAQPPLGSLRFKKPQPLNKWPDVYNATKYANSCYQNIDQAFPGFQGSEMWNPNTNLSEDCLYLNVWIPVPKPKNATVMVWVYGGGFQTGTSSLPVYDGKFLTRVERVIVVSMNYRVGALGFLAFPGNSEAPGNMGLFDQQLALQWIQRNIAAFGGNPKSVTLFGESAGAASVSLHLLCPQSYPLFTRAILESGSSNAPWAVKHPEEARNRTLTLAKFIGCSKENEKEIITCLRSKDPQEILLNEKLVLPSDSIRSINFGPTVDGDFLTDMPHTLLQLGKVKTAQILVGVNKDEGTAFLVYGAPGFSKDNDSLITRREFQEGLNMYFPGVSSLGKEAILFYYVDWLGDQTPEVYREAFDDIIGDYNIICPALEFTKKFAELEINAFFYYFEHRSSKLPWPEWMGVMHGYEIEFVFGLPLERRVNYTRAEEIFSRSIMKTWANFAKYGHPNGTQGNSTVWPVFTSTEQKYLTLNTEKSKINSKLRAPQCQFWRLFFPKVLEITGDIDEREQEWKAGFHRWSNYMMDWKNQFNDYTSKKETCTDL

[16] = target: T1, Amyloid-beta precursor protein; experiment: Inhibition of Cu2+ induced amyloid beta (1 to 42 residues) (unknown origin) aggregation at 25 uM by thioflavin-T fluorescence method relative to control
[17] = species: Homo sapiens; experiment: Selectivity index, ratio of IC50 for recombinant human MAO-A to IC50 for recombinant human MAO-B
Summary of the method: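 Selectivity index taken as IC50(hMAO-A)/IC50(hMAO-B). IC50 values are mean ± SEM from three experiments.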

[18] = tested on: PC-12; experiment: Neuroprotective activity against H2O2-induced cytotoxicity in rat PC12 cells assessed as increase in cell viability at 1 uM by MTT assay; assay type: functional; summary of the method: as §2
[19] = tested on: PC-12; experiment: Cytotoxicity against rat PC12 cells assessed as cell viability by MTT assay relative to control; assay type: functional
[20] = target: T4, Amine oxidase [flavin-containing] A (Homo sapiens, UniProt P21397); experiment: Inhibition of human recombinant MAO-A by multimode plate reader assay
T4 sequence (P21397 whole entry): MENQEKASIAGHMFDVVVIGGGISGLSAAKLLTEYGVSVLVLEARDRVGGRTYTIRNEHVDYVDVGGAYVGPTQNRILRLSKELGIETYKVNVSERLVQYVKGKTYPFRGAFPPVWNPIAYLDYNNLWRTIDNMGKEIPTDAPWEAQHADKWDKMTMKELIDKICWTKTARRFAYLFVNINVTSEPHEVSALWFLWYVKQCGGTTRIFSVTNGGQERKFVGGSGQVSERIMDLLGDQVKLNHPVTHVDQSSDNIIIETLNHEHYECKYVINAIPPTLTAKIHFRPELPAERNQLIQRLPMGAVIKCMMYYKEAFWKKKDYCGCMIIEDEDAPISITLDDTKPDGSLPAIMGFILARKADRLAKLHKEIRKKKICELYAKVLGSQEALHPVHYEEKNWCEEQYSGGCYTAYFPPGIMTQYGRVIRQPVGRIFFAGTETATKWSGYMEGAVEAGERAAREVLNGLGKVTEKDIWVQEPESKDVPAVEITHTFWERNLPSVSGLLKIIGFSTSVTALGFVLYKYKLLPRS

[21] = target: T1, Amyloid-beta precursor protein; experiment: Disaggregation of Cu2+ induced amyloid beta (1 to 42 residues) (unknown origin) aggregation at 25 uM by thioflavin-T fluorescence method relative to control
[22] = Acute toxicity in KM mouse assessed as mortality upto 1000 mg/kg,po administered as single dose measured for 14 days; assay type: organism-based; details: in vivo, 336 h, time 14 day

## CCN(CCCCOc1ccc(C(=O)/C=C/c2ccc(N(C)C)cc2)c(O)c1)Cc1ccccc1N(C)C
[1]
  Activity: inactive
[2]
  Activity: Active
[3]
  Activity: inactive
[4]
  IC50: 690 nM
[5]
  Activity: Active
[6]
  Activity: Dose-Dependent Effect
[7]
  Activity: Non-Toxic
[8]
  IC50: 1000 nM
[9]
  Activity: inactive
[10]
  Activity: 95.1%
[11]
  Activity: 2.1
[12]
  Activity: 88.1%
[13]
  Activity: Active
[14]
  Ki: 500 nM
[15]
  IC50: 236000 nM
[16]
  inhibition: 95.3%
[17]
  Selectivity Index: 18.4
[18]
  Activity: 70.9%
[19]
  Activity: >50 µM
[20]
  IC50: 18400 nM
[21]
  Activity: 88.1%
[22]
  Activity: Non-Toxic

— ChEMBL document CHEMBL4813970, “Design, synthesis and evaluation of novel dimethylamino chalcone-O-alkylamines derivatives as potential multifunctional agents against Alzheimer's disease” (Eur J Med Chem, 2021)
